Reference: ChEMBL document CHEMBL1255395, “Laninamivir prodrug CS-8958, a long-acting neuraminidase inhibitor, shows superior anti-influenza virus activity after a single administration” (Antimicrob Agents Chemother, 2010)
Calls of active or inactive are those of the source. The rule behind the calls is not given here.

Legend:
Format in all cases: functional, organism-based
[1] = tested on: Influenza A virus; experiment: Antimicrobial activity against H274Y mutant oseltamivir-resistant influenza A virus (A/Yokohama/67/2006 (H1N1)) clone 11 infected in BALB/c mouse assessed as reduction in viral titer in lung at 0.080 mg/kg, itn administered 13 hrs post infection measured after 61 hrs post infection; parameters: dose 0.08 mg/kg
Outline: (§1)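 Female BALB/c mice (5–6 weeks) infected intranasally with clone 11, then given a single intranasal dose in saline at 13 hpi. Lungs from 3 mice per time point were homogenized in PBS with 0.4% BSA and centrifuged at 2,200 × g. Supernatants were titrated by MDCK plaque assay (agar overlay with 1 μg/ml trypsin, 2 days, crystal violet). Reported as log10 PFU/lungs, mean ± SD; detection limit 2.4.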

[2] = tested on: Influenza A virus; experiment: Antimicrobial activity against H274Y mutant oseltamivir-resistant influenza A virus (A/Yokohama/67/2006 (H1N1)) clone 11 infected in BALB/c mouse assessed as reduction in viral titer in lung at 0.080 mg/kg, itn administered 13 hrs post infection measured after 37 hrs post infection; parameters: dose 0.08 mg/kg; outline: as §1
[3] = tested on: Influenza A virus; experiment: Antimicrobial activity against H274Y mutant oseltamivir-resistant influenza A virus (A/Yokohama/67/2006 (H1N1)) clone 11 infected in BALB/c mouse assessed as reduction in viral titer in lung at 0.080 mg/kg, itn administered 13 hrs post infection measured after 85 hrs post infection; parameters: dose 0.08 mg/kg; outline: as §1
[4] = tested on: Influenza A virus; experiment: Antimicrobial activity against H274Y mutant oseltamivir-resistant influenza A virus (A/Yokohama/67/2006 (H1N1)) clone 11 infected in BALB/c mouse assessed as reduction in viral titer in lung at 10 mg/kg, po administered 13 hrs post infection, qd measured after 85 hrs post infection; parameters: dose 10 mg/kg
[5] = tested on: Influenza A virus; experiment: Antimicrobial activity against H274Y mutant oseltamivir-resistant influenza A virus (A/Yokohama/67/2006 (H1N1)) clone 11 infected in BALB/c mouse assessed as reduction in viral titer in lung at 10 mg/kg, po administered 13 hrs post infection, qd measured after 61 hrs post infection; parameters: dose 10 mg/kg
[6] = tested on: Influenza A virus; experiment: Antimicrobial activity against H274Y mutant oseltamivir-resistant influenza A virus (A/Yokohama/67/2006 (H1N1)) clone 11 infected in BALB/c mouse assessed as reduction in viral titer in lung at 1.0 mg/kg, po administered 13 hrs post infection, qd measured after 61 hrs post infection; parameters: dose 1 mg/kg
[7] = tested on: Influenza A virus; experiment: Antimicrobial activity against H274Y mutant oseltamivir-resistant influenza A virus (A/Yokohama/67/2006 (H1N1)) clone 11 infected in BALB/c mouse assessed as reduction in viral titer in lung at 10 mg/kg, po administered 13 hrs post infection, qd measured after 37 hrs post infection; parameters: dose 10 mg/kg
[8] = tested on: Influenza A virus; experiment: Antimicrobial activity against H274Y mutant oseltamivir-resistant influenza A virus (A/Yokohama/67/2006 (H1N1)) clone 11 infected in BALB/c mouse assessed as reduction in viral titer in lung at 1.0 mg/kg, po administered 13 hrs post infection, qd measured after 85 hrs post infection; parameters: dose 1 mg/kg
[9] = tested on: Influenza A virus; experiment: Antimicrobial activity against H274Y mutant oseltamivir-resistant influenza A virus (A/Yokohama/67/2006 (H1N1)) clone 11 infected in BALB/c mouse assessed as reduction in viral titer in lung at 1.0 mg/kg, po administered 13 hrs post infection, qd measured after 37 hrs post infection; parameters: dose 1 mg/kg

Structure (SMILES) | Activity [1] | Activity [2] | Activity [3] | Activity [4] | Activity [5] | Activity [6] | Activity [7] | Activity [8] | Activity [9]
CCCCCCCC(=O)OC[C@@H](O)[C@@H](OC)[C@@H]1OC(C(=O)O)=C[C@H](NC(=N)N)[C@H]1NC(C)=O [LANINAMIVIR OCTANOATE] | Active | Active | Active |  |  |  |  |  | 
CCOC(=O)C1=C[C@@H](OC(CC)CC)[C@H](NC(C)=O)[C@@H](N)C1.O=P(O)(O)O [OSELTAMIVIR PHOSPHATE] |  |  |  | inactive | inactive | inactive | inactive | inactive | inactive
